The values below come from article PMC6586500 (SLAS discovery : advancing life sciences R & D, 2019).

One may read the Kd as the equilibrium constant for the complex coming apart. In general, IC50 refers to the point on the concentration scale where inhibition reaches its midpoint. Low values mean greater potency, high ones weaker potency. As usually defined, the inhibition is the share of the control response that was lost under treatment.

Square brackets hold non-standard residues; d marks the D form. Peptide text beside a SMILES is read from it. * marks the point of attachment. Benzoyl(4-tBu) = CC(C)(C)c1ccc(C(=O)*)cc1; Lys(Et2) = CCN(CC)CCCC[C@H](N)C(=O)O

The target of experiment [1] is CBX5 (Homo sapiens, UniProt P45973). As to conditions: affinity of CBX5 for H3K9me3; cited from earlier work.
The target of experiment [2] is T1, MPP8 (Homo sapiens, UniProt Q99549).
T1 sequence (Q99549 55-116): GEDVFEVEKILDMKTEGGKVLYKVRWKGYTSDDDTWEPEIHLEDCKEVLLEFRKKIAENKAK
As to conditions: MPP8 binding the tracer peptide H3K9me3; cited from earlier work.

The target of experiment [3] is T2, CBX2 (Homo sapiens, UniProt Q14781).
T2 sequence (Q14781 9-66): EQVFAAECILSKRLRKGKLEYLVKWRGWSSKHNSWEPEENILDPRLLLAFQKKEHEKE
As to the kind of experiment: TR-FRET competition assay, CBX2 chromodomain with UNC4195 tracer. The experiment is classed as binding. In short, it runs like this: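 His-tagged protein, biotinylated tracer and TR-FRET reagent (Eu-streptavidin, anti-6X-His ULight antibody) premixed in 20 mM Tris pH 7.5, 150 mM NaCl, 0.05% Tween 20, 2 mM DTT. Added to plates pre-stamped from 10 mM DMSO stocks (100X). Shaken 1 min, spun 1000 x g 2 min, 1 h dark. DMSO and competitor full-column controls per plate. Follow-up used 10-point threefold dilutions and a four-parameter fit for IC50.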

Experiment [4] deals with T3, CBX7 (Homo sapiens, UniProt O95931).
T3 sequence (O95931 8-62): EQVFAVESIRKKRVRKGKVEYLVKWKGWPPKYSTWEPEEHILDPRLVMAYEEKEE
Briefly: TR-FRET competition assay, CBX7 chromodomain with UNC4195 tracer. Type of experiment: binding. A general note: In TR-FRET formats the signal depends on donor and acceptor labels being close together.

In experiment [5] the target is T1, MPP8. Briefly: TR-FRET competition assay, MPP8 chromodomain with H3K9me3 tracer. The experiment is classed as binding. The method, boiled down: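 His-tagged protein plus biotinylated tracer peptide with Eu-streptavidin and anti-6X-His ULight antibody, in 20 mM Tris pH 7.5, 150 mM NaCl, 0.05% Tween 20, 2 mM DTT; 10 µL total. Test compound: 16-point threefold dilution in buffer, in triplicate. Mixed, centrifuged, equilibrated 1 h in the dark, then read. Percent inhibition relative to DMSO (0%) and 100 µM competitor (100%); four-parameter fit gives IC50.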

Chain of CBX5 (P45973 18-75): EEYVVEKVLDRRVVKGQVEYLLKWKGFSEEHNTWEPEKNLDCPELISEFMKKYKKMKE

With “ARTKQTARK(Me3)STGGKAPRKQL-K(Biotin)-NH2 [H3K9me3]”, in experiment [1], the Kd was about 30000 nM. Moreover, the affinity result in experiment [2] was “sub-micromolar”.
Consider `CCN(CC)CCCC[C@H](NC(=O)[C@H](CC(C)C)NC(=O)[C@H](C)NC(=O)[C@H](Cc1ccccc1)NC(=O)c1ccc(C(C)(C)C)cc1)C(=O)N[C@@H](CO)C(=O)OC` [UNC3866] ({Benzoyl(4-tBu)}-FAL[Lys(Et2)]S-OMe), for which the half-inhibitory concentration (IC50) in experiment [3] worked out at 1500 nM; in experiment [4], 60 nM; in experiment [5], 1000 nM. Besides, in experiment [3] (single-dose 25 µM, pilot screen in duplicate, 100% = 100 µM UNC3866), the inhibition came to 100%.
